According to ChEMBL document CHEMBL1122679, “Beta-adrenergic blocking agents: substituted phenylalkanolamines. Effect of side-chain length on beta-blocking potency in vitro” (J Med Chem, 1984):

Key:
[1] = Partition coefficient (logP); type: physicochemical; conditions: octanol/water
Method in brief: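 Octanol/buffer partitioning. Compounds at about 10^-4 M in 0.067 M pH 7.4 phosphate buffer (octanol-saturated) were shaken with buffer-saturated 1-octanol for 1 h at 25.0 °C, then centrifuged. Concentrations in each phase were measured spectrophotometrically. The coefficient was taken as the octanol/buffer concentration ratio, done in triplicate.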

Cavia porcellus [2] = species: Cavia porcellus; assay: Beta-adrenoceptor blocking potency in the isolated guinea pig heart, giving 50% inhibition of isoproterenol-induced tachycardia; type: functional
Method in brief: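 Langendorff-perfused isolated hearts from male Pirbright guinea pigs (330-640 g), removed under urethane anesthesia (1.5 g/kg ip). Perfusion with oxygenated Krebs-Henseleit plus ascorbic acid and NaEDTA at 36 °C. Heart rate recorded continuously. After ~30 min control, DL-isoproterenol sulfate (0.005 µg/mL) was added to the perfusate. Increasing compound concentrations were then given, 10 min each, against the isoproterenol tachycardia.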

Cavia porcellus [3] = species: Cavia porcellus; assay: Beta-adrenoceptor blocking potency in the isolated guinea pig heart, giving 50% inhibition of isoproterenol-induced tachycardia relative to oxprenolol; type: functional
Cavia porcellus [4] = species: Cavia porcellus; assay: Compound was evaluated for beta-adrenoceptor blocking potency in the isolated guinea pig, giving 50% inhibition of isoproterenol-induced tachycardia relative to oxprenolol; type: functional
[5] = pK value is evaluated; type: ADME; conditions: read-out: pK
Method in brief: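 Spectrophotometric determination. Dilute solutions were circulated through a glass electrode and a 1-cm spectrophotometer cell. pKa was calculated from the pH-dependent spectra.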

logP ([1]; read-out: logP)	pKa [5]	logP [1]	SMILES	-Log concentration (Cavia porcellus [2])	Relative activity (Cavia porcellus [3])	Relative activity (Cavia porcellus [4])
1.24			NC(=O)c1cc(OCCNCC(O)c2ccccc2)ccc1O (stereo unspecified)	5.66 log_unit	0.011	
			COc1ccc(CCC(O)CNCCOc2ccc(O)c(C(N)=O)c2)cc1 (stereo unspecified)	6.07 log_unit		0.029
			NC(=O)c1cc(OCCNCC(O)CCc2ccccc2)ccc1O (stereo unspecified)	6.9 log_unit	0.19	
			COc1ccccc1CCCC(O)CNCCOc1ccc(O)c(C(N)=O)c1 (stereo unspecified)	6.6 log_unit	0.1	
			COc1ccccc1C(O)CNCCOc1ccc(O)c(C(N)=O)c1 (stereo unspecified)	7.12 log_unit	0.33	
-0.21	9.9		COc1ccccc1CCC(O)CNC(C)(C)C (stereo unspecified)	5.67 log_unit	0.012	
1.14	8.8		COc1ccccc1OCC(O)CNCCOc1ccc(O)c(C(N)=O)c1 (stereo unspecified)	8.45 log_unit		6.9
			COc1ccccc1CC(O)CNCCOc1ccc(O)c(C(N)=O)c1 (stereo unspecified)	6.39 log_unit	0.061	
-0.44	9.8		COc1ccccc1OCC(O)CNC(C)(C)C (stereo unspecified)	7.26 log_unit	0.45	
			NC(=O)c1cc(OCCNCC(O)CCCCc2ccccc2)ccc1O (stereo unspecified)	5.85 log_unit	0.018	
			NC(=O)c1cc(OCCNCC(O)Cc2ccccc2)ccc1O (stereo unspecified)	5.84 log_unit	0.018	
			COc1ccccc1CCCCC(O)CNCCOc1ccc(O)c(C(N)=O)c1 (stereo unspecified)	6.43 log_unit	0.068	
			Cc1ccccc1CCC(O)CNCCOc1ccc(O)c(C(N)=O)c1 (stereo unspecified)	7.08 log_unit	0.3	
1.56	8.9		COc1ccccc1CCC(O)CNCCOc1ccc(O)c(C(N)=O)c1 (stereo unspecified)	7.85 log_unit	1.8	
	9.4	0.2	C=CCOc1ccccc1OCC(O)CNC(C)C (stereo unspecified) [OXPRENOLOL]	7.6 M l-1	1	
